Reference: ChEMBL document CHEMBL4689842, “EUbOPEN Chemogenomics Library wave 1” (2021)

Test system: Fibroblast
Assay: Multiplex assay against human fibroblast
Assay type: toxicity, cell-based
Summary of the method: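 On a CQ1 microscope at 37°C and 5% CO2, live cells were imaged after compound addition. They had been stained at seeding with Hoechst33342, BioTracker Green Microtubule Cytoskeleton Dye, MitoTracker Red and Annexin V Alexa Fluor 680. CellPathfinder machine-learning gating assigned cells to Hoechst high-intensity objects or normal cells, normal cells to healthy, pyknosed or fragmented nuclei, and pyknosed cells to mitotic or apoptotic. Tubulin, mitochondrial-mass and membrane-permeability phenotypes are per cents of healthy-nucleus cells.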

[1] = 12 h, 1 µM, compound concentration 1 uM, replicate 1
[2] = 12 h, 1 µM, compound concentration 1 uM, replicate 2
[3] = 12 h, 10 µM, compound concentration 10 uM, replicate 1
[4] = 12 h, 10 µM, compound concentration 10 uM, replicate 2
[5] = 24 h, 1 µM, compound concentration 1 uM, replicate 1
[6] = 24 h, 1 µM, compound concentration 1 uM, replicate 2
[7] = 24 h, 10 µM, compound concentration 10 uM, replicate 1
[8] = 24 h, 10 µM, compound concentration 10 uM, replicate 2
[9] = 48 h, 1 µM, compound concentration 1 uM, replicate 1
[10] = 48 h, 1 µM, compound concentration 1 uM, replicate 2
[11] = 48 h, 10 µM, compound concentration 10 uM, replicate 1
[12] = 48 h, 10 µM, compound concentration 10 uM, replicate 2

SMILES: CN(C)C(=O)/C(C#N)=C/c1ccc(-c2nc3cnc4[nH]ccc4c3n2C2CCCCC2)o1
- Population Apoptotic (%) [1]: 67%
- Population Fragmented Nuclei (%) [1]: 27%
- Population Healthy Nuclei (%) [1]: 43%
- Population Hoechst High Intensity Objects (%) [1]: 19%
- Population Membrane Permeable-Phenotype (%) [1]: 26%
- Population Mitochondria Different-Phenotype (%) [1]: 17%
- Population Mitotic Cells (%) [1]: 32%
- Population Normal (%) [1]: 80%
- Population Pyknosed Nuclei (%) [1]: 29%
- Population Tubulin-Different-Phenotype (%) [1]: 36%
- Total Cell Count [1]: 131
- Population Apoptotic (%) [2]: 57%
- Population Fragmented Nuclei (%) [2]: 4%
- Population Healthy Nuclei (%) [2]: 87%
- Population Hoechst High Intensity Objects (%) [2]: 2%
- Population Membrane Permeable-Phenotype (%) [2]: 2%
- Population Mitochondria Different-Phenotype (%) [2]: 6%
- Population Mitotic Cells (%) [2]: 42%
- Population Normal (%) [2]: 97%
- Population Pyknosed Nuclei (%) [2]: 7%
- Population Tubulin-Different-Phenotype (%) [2]: 24%
- Total Cell Count [2]: 75
- Population Apoptotic (%) [3]: 51%
- Population Fragmented Nuclei (%) [3]: 28%
- Population Healthy Nuclei (%) [3]: 38%
- Population Hoechst High Intensity Objects (%) [3]: 61%
- Population Membrane Permeable-Phenotype (%) [3]: 22%
- Population Mitochondria Different-Phenotype (%) [3]: 11%
- Population Mitotic Cells (%) [3]: 48%
- Population Normal (%) [3]: 38%
- Population Pyknosed Nuclei (%) [3]: 32%
- Population Tubulin-Different-Phenotype (%) [3]: 65%
- Total Cell Count [3]: 515
- Population Apoptotic (%) [4]: 18%
- Population Fragmented Nuclei (%) [4]: 20%
- Population Healthy Nuclei (%) [4]: 62%
- Population Hoechst High Intensity Objects (%) [4]: 54%
- Population Membrane Permeable-Phenotype (%) [4]: 13%
- Population Mitochondria Different-Phenotype (%) [4]: 63%
- Population Mitotic Cells (%) [4]: 81%
- Population Normal (%) [4]: 45%
- Population Pyknosed Nuclei (%) [4]: 17%
- Population Tubulin-Different-Phenotype (%) [4]: 70%
- Total Cell Count [4]: 91
- Population Apoptotic (%) [5]: 43%
- Population Fragmented Nuclei (%) [5]: 34%
- Population Healthy Nuclei (%) [5]: 46%
- Population Hoechst High Intensity Objects (%) [5]: 14%
- Population Membrane Permeable-Phenotype (%) [5]: 33%
- Population Mitochondria Different-Phenotype (%) [5]: 5%
- Population Mitotic Cells (%) [5]: 56%
- Population Normal (%) [5]: 85%
- Population Pyknosed Nuclei (%) [5]: 19%
- Population Tubulin-Different-Phenotype (%) [5]: 41%
- Total Cell Count [5]: 141
- Population Apoptotic (%) [6]: 54%
- Population Fragmented Nuclei (%) [6]: 5%
- Population Healthy Nuclei (%) [6]: 84%
- Population Hoechst High Intensity Objects (%) [6]: 4%
- Population Membrane Permeable-Phenotype (%) [6]: 2%
- Population Mitochondria Different-Phenotype (%) [6]: 10%
- Population Mitotic Cells (%) [6]: 45%
- Population Normal (%) [6]: 95%
- Population Pyknosed Nuclei (%) [6]: 9%
- Population Tubulin-Different-Phenotype (%) [6]: 36%
- Total Cell Count [6]: 81
- Population Apoptotic (%) [7]: 35%
- Population Fragmented Nuclei (%) [7]: 27%
- Population Healthy Nuclei (%) [7]: 25%
- Population Hoechst High Intensity Objects (%) [7]: 61%
- Population Membrane Permeable-Phenotype (%) [7]: 28%
- Population Mitochondria Different-Phenotype (%) [7]: 18%
- Population Mitotic Cells (%) [7]: 64%
- Population Normal (%) [7]: 38%
- Population Pyknosed Nuclei (%) [7]: 47%
- Population Tubulin-Different-Phenotype (%) [7]: 64%
- Total Cell Count [7]: 606
- Population Apoptotic (%) [8]: 44%
- Population Fragmented Nuclei (%) [8]: 28%
- Population Healthy Nuclei (%) [8]: 53%
- Population Hoechst High Intensity Objects (%) [8]: 54%
- Population Membrane Permeable-Phenotype (%) [8]: 12%
- Population Mitochondria Different-Phenotype (%) [8]: 49%
- Population Mitotic Cells (%) [8]: 55%
- Population Normal (%) [8]: 45%
- Population Pyknosed Nuclei (%) [8]: 17%
- Population Tubulin-Different-Phenotype (%) [8]: 45%
- Total Cell Count [8]: 125
- Population Apoptotic (%) [9]: 52%
- Population Fragmented Nuclei (%) [9]: 33%
- Population Healthy Nuclei (%) [9]: 37%
- Population Hoechst High Intensity Objects (%) [9]: 15%
- Population Membrane Permeable-Phenotype (%) [9]: 24%
- Population Mitochondria Different-Phenotype (%) [9]: 8%
- Population Mitotic Cells (%) [9]: 47%
- Population Normal (%) [9]: 84%
- Population Pyknosed Nuclei (%) [9]: 29%
- Population Tubulin-Different-Phenotype (%) [9]: 46%
- Total Cell Count [9]: 143
- Population Apoptotic (%) [10]: 100%
- Population Fragmented Nuclei (%) [10]: 24%
- Population Healthy Nuclei (%) [10]: 72%
- Population Hoechst High Intensity Objects (%) [10]: 10%
- Population Membrane Permeable-Phenotype (%) [10]: 14%
- Population Mitochondria Different-Phenotype (%) [10]: 5%
- Population Mitotic Cells (%) [10]: 0%
- Population Normal (%) [10]: 89%
- Population Pyknosed Nuclei (%) [10]: 2%
- Population Tubulin-Different-Phenotype (%) [10]: 24%
- Total Cell Count [10]: 119
- Population Apoptotic (%) [11]: 37%
- Population Fragmented Nuclei (%) [11]: 28%
- Population Healthy Nuclei (%) [11]: 28%
- Population Hoechst High Intensity Objects (%) [11]: 62%
- Population Membrane Permeable-Phenotype (%) [11]: 30%
- Population Mitochondria Different-Phenotype (%) [11]: 11%
- Population Mitotic Cells (%) [11]: 62%
- Population Normal (%) [11]: 37%
- Population Pyknosed Nuclei (%) [11]: 42%
- Population Tubulin-Different-Phenotype (%) [11]: 57%
- Total Cell Count [11]: 650
- Population Apoptotic (%) [12]: 57%
- Population Fragmented Nuclei (%) [12]: 31%
- Population Healthy Nuclei (%) [12]: 57%
- Population Hoechst High Intensity Objects (%) [12]: 43%
- Population Membrane Permeable-Phenotype (%) [12]: 9%
- Population Mitochondria Different-Phenotype (%) [12]: 9%
- Population Mitotic Cells (%) [12]: 42%
- Population Normal (%) [12]: 56%
- Population Pyknosed Nuclei (%) [12]: 11%
- Population Tubulin-Different-Phenotype (%) [12]: 62%
- Total Cell Count [12]: 307
